Source: ChEMBL document CHEMBL1122368, “Synthesis and antihypertensive activity of some new quinazoline derivatives” (1983)

What was measured:
Rattus norvegicus [1] = test: Antihypertensive activity as fall in systolic blood pressure after 3 hr of 10 uM/kg po dosing in Spontaneously hypertensive rats.; format: functional, Artery
Summary of the method: (§1)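 Conscious spontaneously hypertensive rats dosed by gavage, about 1 mL/rat. Systolic pressure recorded by tail-cuff after warming the rats 30 min at 36 °C. Fall in systolic BP (mmHg) read versus control values; listed values are significant decreases (p ≤ 0.05), otherwise marked NS. Baseline systolic pressure 175–190 mmHg across experiments.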

Rattus norvegicus [2] = test: Antihypertensive activity as fall in systolic blood pressure after 5 h of 1 umol/kg po dosing in Spontaneously hypertensive rats;NS means nonsignificant change in blood pressure.; format: functional, organism-based; settings: Artery; summary of the method: as §1
Rattus norvegicus [3] = test: Antihypertensive activity as fall in systolic blood pressure after 1 hr of 10 uM/kg po dosing in Spontaneously hypertensive rats.; format: functional, Artery; summary of the method: as §1
Rattus norvegicus [4] = test: Antihypertensive activity as fall in systolic blood pressure after 3 hr of 1 umol/kg po dosing in Spontaneously hypertensive rats.; format: functional, Artery; summary of the method: as §1
Rattus norvegicus [5] = test: Antihypertensive activity as fall in systolic blood pressure after 1 h of 1 umol/kg po dosing in Spontaneously hypertensive rats.; format: functional, Artery; summary of the method: as §1
Rattus norvegicus [6] = test: Antihypertensive activity as fall in systolic blood pressure after 5 hr of 10 uM/kg po dosing in Spontaneously hypertensive rats.; format: functional, Artery; summary of the method: as §1
Rattus norvegicus [7] = test: Hypotensive activity in anesthetized rats, dose that produced a 30% fall in mean blood pressure; format: functional
Summary of the method: (§2)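 Normotensive rats under urethane anaesthesia, arterial pressure recorded, femoral vein cannulated. Dosing iv in rising doses (0.01, 0.1, 1, 10 μmol/kg) at 30-min intervals, 1 mL/kg over 2 min; solvent-treated controls. Colonic temperature held at 38.0 ± 0.3 °C. Effect read at its maximum, 1–5 min after injection. ED30 is the dose (μmol/kg) giving a 30% fall in mean blood pressure.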

Rattus norvegicus [8] = test: Hypotensive activity in anesthetized rats, dose that produced a 30% fall in mean blood pressure after 30 minutes; format: functional
Summary of the method: as §2, with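 “solvent controls; colonic” for “solvent-treated controls. Colonic”, “temperature” for “temperature held at”, “Fall in pressure” for “Effect”, “30” for “at its maximum, 1–5”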

Rattus norvegicus [9] = test: Antihypertensive activity as fall in systolic blood pressure after 3 h of 3 umol/kg po dosing in Spontaneously hypertensive rats.; format: functional, Artery; summary of the method: as §1
Rattus norvegicus [10] = test: Antihypertensive activity as fall in systolic blood pressure after 5 hr of 1 umol/kg po dosing in Spontaneously hypertensive rats.; format: functional, Artery; summary of the method: as §1
Rattus norvegicus [11] = test: Antihypertensive activity as fall in systolic blood pressure after 5 hr of 3 umol/kg po dosing in Spontaneously hypertensive rats.; format: functional, Artery; summary of the method: as §1
Rattus norvegicus [12] = test: Antihypertensive activity as fall in systolic blood pressure after 5 h of 0.3 umol/kg po dosing in Spontaneously hypertensive rats.; format: functional, Artery; summary of the method: as §1
Rattus norvegicus [13] = test: Antihypertensive activity as fall in systolic blood pressure after 1 h of 3 umol/kg po dosing in Spontaneously hypertensive rats.; format: functional, Artery; summary of the method: as §1
Rattus norvegicus [14] = test: Antihypertensive activity as fall in systolic blood pressure after 1 h of 0.3 umol/kg po dosing in Spontaneously hypertensive rats;NS means nonsignificant change in blood pressure.; format: functional, organism-based; settings: Artery; summary of the method: as §1
Rattus norvegicus [15] = test: Antihypertensive activity as fall in systolic blood pressure after 3 h of 0.3 umol/kg po dosing in Spontaneously hypertensive rats.; format: functional, Artery; summary of the method: as §1
Rattus norvegicus [16] = test: Antihypertensive activity as fall in systolic blood pressure after 3 hr of 100 umol/kg po dosing in Spontaneously hypertensive rats.; format: functional, Artery; summary of the method: as §1
Rattus norvegicus [17] = test: Antihypertensive activity as fall in systolic blood pressure after 1 h of 100 umol/kg po dosing in Spontaneously hypertensive rats.; format: functional, Artery; summary of the method: as §1
Rattus norvegicus [18] = test: Antihypertensive activity as fall in systolic blood pressure after 5 h of 100 umol/kg po dosing in Spontaneously hypertensive rats.; format: functional, Artery; summary of the method: as §1
Rattus norvegicus [19] = test: Antihypertensive activity as fall in systolic blood pressure after 3 hr of 1 uM/kg po dosing in Spontaneously hypertensive rats.; format: functional, Artery; summary of the method: as §1
Rattus norvegicus [20] = test: Antihypertensive activity as fall in systolic blood pressure after 1 hr of 1 uM/kg po dosing in Spontaneously hypertensive rats.; format: functional, Artery; summary of the method: as §1
Rattus norvegicus [21] = test: Antihypertensive activity as fall in systolic blood pressure after 5 hr of 1 uM/kg po dosing in Spontaneously hypertensive rats.; format: functional, Artery; summary of the method: as §1
Rattus norvegicus [22] = test: Antihypertensive activity as fall in systolic blood pressure after 3 h of 100 umol/kg po dosing in Spontaneously hypertensive rats.; format: functional, Artery; summary of the method: as §1
Rattus norvegicus [23] = test: Antihypertensive activity as fall in systolic blood pressure after 1 hr of 100 umol/kg po dosing in Spontaneously hypertensive rats.; format: functional, Artery; summary of the method: as §1
Rattus norvegicus [24] = test: Antihypertensive activity as fall in systolic blood pressure after 3 hr of 1 umol/kg po dosing in Spontaneously hypertensive rats;NS means nonsignificant change in blood pressure.; format: functional, organism-based; settings: Artery; summary of the method: as §1
Rattus norvegicus [25] = test: Antihypertensive activity as fall in systolic blood pressure after 1 hr of 10 uM/kg po dosing in Spontaneously hypertensive rats;NS means nonsignificant change in blood pressure.; format: functional, organism-based; settings: Artery; summary of the method: as §1

SMILES | ED30 (Rattus norvegicus [7]) [µM/kg] | ED30 (Rattus norvegicus [8]) [µM/kg] | also measured
CCCCC(=O)C1CCN(c2nc(N)c3cc(OC)c(OC)cc3n2)CC1.Cl | 0.03 | 0.06 | Decrease in SBP (Rattus norvegicus [1]): 36 mmHg; Decrease in SBP (Rattus norvegicus [2]): Not significant; Decrease in SBP (Rattus norvegicus [3]): 40 mmHg; Decrease in SBP (Rattus norvegicus [4]): 14 mmHg; Decrease in SBP (Rattus norvegicus [5]): 13 mmHg; Decrease in SBP (Rattus norvegicus [6]): 27 mmHg
COc1cc2nc(N3CCC(C(C)O)CC3)nc(N)c2cc1OC.Cl (configuration not stated) | 0.5 | 0.7 | 
COc1cc2nc(N3CCC(C(=O)c4cccs4)CC3)nc(N)c2cc1OC.Cl | 0.2 | 6 | 
COc1cc2nc(N3CCC(C(=O)N4C(C)CCCC4C)CC3)nc(N)c2cc1OC.Cl (configuration not stated) | 0.08 | 0.2 | 
CCCCC(O)C1CCN(c2nc(N)c3cc(OC)c(OC)cc3n2)CC1.Cl (configuration not stated) | 0.1 | 0.7 | 
COc1cc2nc(N3CCC(C(=O)C4CCCC4)CC3)nc(N)c2cc1OC.Cl | 0.06 | 0.09 | Decrease in SBP (Rattus norvegicus [1]): 54 mmHg; Decrease in SBP (Rattus norvegicus [9]): 34 mmHg; Decrease in SBP (Rattus norvegicus [3]): 45 mmHg; Decrease in SBP (Rattus norvegicus [10]): 21 mmHg; Decrease in SBP (Rattus norvegicus [11]): 35 mmHg; Decrease in SBP (Rattus norvegicus [12]): 11 mmHg; Decrease in SBP (Rattus norvegicus [13]): 34 mmHg; Decrease in SBP (Rattus norvegicus [4]): 20 mmHg; Decrease in SBP (Rattus norvegicus [5]): 18 mmHg; Decrease in SBP (Rattus norvegicus [6]): 50 mmHg; Decrease in SBP (Rattus norvegicus [14]): Not significant; Decrease in SBP (Rattus norvegicus [15]): 11 mmHg
COc1cc2nc(N3CCN(C(=O)c4ccco4)CC3)nc(N)c2cc1OC [PRAZOSIN] | 0.01 | 0.03 | Decrease in SBP (Rattus norvegicus [1]): 36 mmHg; Decrease in SBP (Rattus norvegicus [16]): 30 mmHg; Decrease in SBP (Rattus norvegicus [17]): 38 mmHg; Decrease in SBP (Rattus norvegicus [18]): 26 mmHg; Decrease in SBP (Rattus norvegicus [3]): 38 mmHg; Decrease in SBP (Rattus norvegicus [19]): 30 mmHg; Decrease in SBP (Rattus norvegicus [20]): 29 mmHg; Decrease in SBP (Rattus norvegicus [6]): 34 mmHg; Decrease in SBP (Rattus norvegicus [21]): 26 mmHg
COc1cc2nc(N3CCC(C(N)=O)CC3)nc(N)c2cc1OC.Cl | 0.1 | 0.8 | 
COc1cc2nc(N3CCC(C)CC3)nc(N)c2cc1OC.Cl | 0.08 |  | 
COc1cc2nc(N3CCC(C(=O)N4CCCCCCC4)CC3)nc(N)c2cc1OC.Cl | 0.02 | 0.05 | Decrease in SBP (Rattus norvegicus [22]): 66 mmHg; Decrease in SBP (Rattus norvegicus [1]): 29 mmHg; Decrease in SBP (Rattus norvegicus [18]): 83 mmHg; Decrease in SBP (Rattus norvegicus [2]): Not significant; Decrease in SBP (Rattus norvegicus [23]): 52 mmHg; Decrease in SBP (Rattus norvegicus [3]): 29 mmHg; Decrease in SBP (Rattus norvegicus [24]): Not significant; Decrease in SBP (Rattus norvegicus [5]): 11 mmHg; Decrease in SBP (Rattus norvegicus [6]): 26 mmHg
COc1cc2nc(N3CCCC(C(=O)N4CCCC4)C3)nc(N)c2cc1OC.Cl (stereo in doubt; 6i) | 12 | 30 | 
COc1cc2nc(N3CCCC(C(=O)N4CCCC4)C3)nc(N)c2cc1OC.Cl (stereo in doubt; 6ii) | 10 | 15 | 
COc1cc2nc(N3CCC(C(=O)N4CCC4)CC3)nc(N)c2cc1OC.Cl | 0.07 | 0.4 | 
CCOC(=O)C1CCN(c2nc(N)c3cc(OC)c(OC)cc3n2)CC1.Cl | 0.3 | 30 | 
COc1cc2nc(N3CCC(C(O)C4CCCC4)CC3)nc(N)c2cc1OC.Cl (configuration not stated) | 0.1 | 0.7 | 
COc1cc2nc(N3CCC(C(=O)N4C(C)CCC4C)CC3)nc(N)c2cc1OC.Cl (configuration not stated) | 0.08 | 0.2 | 
COc1cc2nc(N3CCC(C(=O)OCC(C)(C)C)CC3)nc(N)c2cc1OC.Cl | 0.03 | 2 | 
COc1cc2nc(N3CCC(C(=O)C4CCCCC4)CC3)nc(N)c2cc1OC.Cl | 0.07 | 0.1 | Decrease in SBP (Rattus norvegicus [25]): Not significant; Decrease in SBP (Rattus norvegicus [1]): 54 mmHg; Decrease in SBP (Rattus norvegicus [2]): Not significant; Decrease in SBP (Rattus norvegicus [4]): 20 mmHg; Decrease in SBP (Rattus norvegicus [5]): 15 mmHg; Decrease in SBP (Rattus norvegicus [6]): 51 mmHg
COc1cc2nc(N3CCC(Cc4ccccc4)CC3)nc(N)c2cc1OC.Cl | 0.06 | 0.07 | 
COc1cc2nc(N3CCC(C(=O)N4CCCCC4C)CC3)nc(N)c2cc1OC.Cl (configuration not stated) | 0.1 | 0.9 | 
COc1cc2nc(N3CCC(C(=O)N4CCCCCC4)CC3)nc(N)c2cc1OC.Cl | 0.01 | 0.05 | 
COc1cc2nc(N3CCC(C(O)C4CCCCC4)CC3)nc(N)c2cc1OC.Cl (configuration not stated) | 0.06 | 0.1 | Decrease in SBP (Rattus norvegicus [1]): 30 mmHg; Decrease in SBP (Rattus norvegicus [3]): 25 mmHg; Decrease in SBP (Rattus norvegicus [10]): 19 mmHg; Decrease in SBP (Rattus norvegicus [4]): 17 mmHg; Decrease in SBP (Rattus norvegicus [5]): 12 mmHg; Decrease in SBP (Rattus norvegicus [6]): 38 mmHg
COc1cc2nc(N3CCC(C(=O)N4CCCC4)CC3)nc(N)c2cc1OC.Cl | 0.2 | 0.4 | 
CCOC(=O)C1CCCN(c2nc(N)c3cc(OC)c(OC)cc3n2)C1.Cl (stereo in doubt; 6cc) | 0.2 |  | 
CCC(=O)C1CCN(c2nc(N)c3cc(OC)c(OC)cc3n2)CC1.Cl | 5 | 30 | 
COc1cc2nc(N3CCC(C(=O)N4CCCCC4)CC3)nc(N)c2cc1OC.Cl | 0.02 | 0.08 | 
COc1cc2nc(N3CCC(C(=O)NC(C)(C)C)CC3)nc(N)c2cc1OC.Cl | 0.08 | 1 | 
CCOC(=O)C1CCCN(c2nc(N)c3cc(OC)c(OC)cc3n2)C1.Cl (stereo in doubt; 6c) | 0.8 | 20 | 
